Test results published in ChEMBL document CHEMBL4619733, “Design and optimization of a series of 4-(3-azabicyclo[3.1.0]hexan-3-yl)pyrimidin-2-amines: Dual inhibitors of TYK2 and JAK1” (Bioorg Med Chem, 2020).
Converted amounts (≈) assume the structure as drawn.

Key:
[1] = Lipophilicity, log D of compound at pH 7.4; format: physicochemical; conditions: buffer
[2] = Apparent permeability in dog MDCK2 cells at pH 7.4; format: ADME, cell-based, Canis lupus familiaris, MDCK-II; conditions: MDCK
How it was run: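 Passive permeability across MDCK-II cells; mean apparent permeability reported.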

[3] = Intrinsic clearance in human liver microsome; format: ADME; conditions: liver microsomes, read-out: CLH
[4] = Intrinsic clearance in human hepatocytes per million cells; format: ADME, cell-based, Hepatocyte; conditions: read-out: CLH
[5] = Aqueous solubility of compound in pH 6.5 buffer; format: physicochemical
How it was run: (§1)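 Solubility measured on crystalline material at pH 6.5 and pH 2.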

[6] = Aqueous solubility of compound in pH 2 buffer; format: physicochemical; how it was run: as §1
[7] = Clearance in Sprague-Dawley rat plasma at 1 mg/kg, iv; format: ADME, organism-based
[8] = Volume of distribution in Sprague-Dawley rat at 1 mg/kg, iv; format: ADME, organism-based; conditions: in vivo
[9] = Half life in Sprague-Dawley rat at 1 mg/kg, iv; format: ADME, organism-based; conditions: in vivo
[10] = Cmax in Sprague-Dawley rat at 3 mg/kg, po; format: ADME, organism-based; set-up: dose 3 mg/kg, route oral; conditions: in vivo
How it was run: (§2)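 Sprague-Dawley rats dosed orally at 3 mg/kg, with intravenous reference at 1 mg/kg.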

[11] = AUC infinity in Sprague-Dawley rat at 3 mg/kg, po; format: ADME, organism-based; set-up: dose 3 mg/kg, route oral, time infinity; conditions: in vivo; how it was run: as §2
[12] = Oral bioavailability in Sprague-Dawley rat at 3 mg/kg; format: ADME, organism-based; conditions: in vivo; how it was run: as §2

Row | SMILES | logD [1] | also measured
1 | C[C@@H]1[C@@H]2CN(c3nc(Nc4cnn(C)c4)ncc3F)C[C@]12NC(=O)[C@@H]1C[C@H]1C#N | 2.35 | Papp [2]: 12.9 ×10⁻⁶ cm/s
2 | C[C@@H]1[C@@H]2CN(c3nc(Nc4cnn(C)c4)ncc3F)C[C@]12NC(=O)[C@H]1CC1(F)F | 2.92 | 
3 | O=C(N[C@]12C[C@H]1CN(c1nc(Nc3cnn(CCO)c3)ncc1F)C2)C1CC1 | 1.75 | 
4 | C[C@@H]1[C@@H]2CN(c3nc(Nc4cnn(C)c4)ncc3F)C[C@]12NC(=O)[C@@H]1CC1(F)F | 2.65 | Papp [2]: 17 ×10⁻⁶ cm/s; microsomal CLint [3]: < 8 µL/min/mg; hepatocyte CLint [4]: 3.45 µL/min/1e6 cells; solubility [5]: 140 µg/mL (≈ 344 µM); solubility [6]: > 15000 µg/mL; clearance [7]: 13 mL/min/kg; Vd [8]: 1.2 L/kg; half-life [9]: 1.4 h; Cmax [10]: 614 ng/mL; AUC(0-inf) [11]: 2030 ng·h/mL; bioavailability [12]: 54%
5 | C[C@@H]1[C@@H]2CN(c3nc(Nc4cnn(CCO)c4)ncc3F)C[C@]12NC(=O)[C@H]1C[C@@H]1C#N | 1.75 | Papp [2]: 1.2 ×10⁻⁶ cm/s
6 | CCNC(=O)c1ccc(Nc2nccc(N3CC4CCC(C3)N4C(=O)C3CC3)n2)cc1 | 1.8 | 
7 | N#C[C@H]1C[C@@H]1C(=O)N[C@@]12C[C@@H]1CN(c1nc(Nc3cnn(CCO)c3)ncc1F)C2 | 1.43 | 
8 | O=C(C1CC1)N1C2CCC1CN(c1nc(Nc3cnn(CCO)c3)ncc1F)C2 | 1.8 | 
9 | O=C(N[C@@]12C[C@@H]1CN(c1nc(Nc3cnn(CCO)c3)ncc1F)C2)C1CC1 | 1.74 | 
10 | N#C[C@@H]1C[C@H]1C(=O)N[C@@]12C[C@@H]1CN(c1nc(Nc3cnn(CCO)c3)ncc1F)C2 | 1.4 | 
11 | C[C@@H]1[C@@H]2CN(c3nc(Nc4cnn(CCO)c4)ncc3F)C[C@]12NC(=O)[C@@H]1C[C@H]1C#N | 1.71 | 
12 | CCNC(=O)c1ccc(Nc2nccc(N3CC4CC(C3)N4C(=O)C3CC3)n2)cc1 | 1.7 | 
13 | C[C@@H]1[C@@H]2CN(c3nc(Nc4cnn(CCO)c4)ncc3F)C[C@]12NC(=O)C1CC1 | 2.1 | 
14 | C[C@@H]1[C@@H]2CN(c3nc(Nc4cnn(C)c4)ncc3F)C[C@]12NC(=O)[C@H]1C[C@@H]1C#N | 2.32 | Papp [2]: 13.8 ×10⁻⁶ cm/s
